Measurements taken from ChEMBL document CHEMBL3593206, “SAR Studies of Exosite-Binding Substrate-Selective Inhibitors of A Disintegrin And Metalloprotease 17 (ADAM17) and Application as Selective in Vitro Probes” (J Med Chem, 2015).
pIC50: −log10 of the molar value.

Experiments:
[1] = molecular target: T1, Disintegrin and metalloproteinase domain-containing protein 10 (Homo sapiens, UniProt O14672); experiment: Inhibition of ADAM10 (unknown origin) preincubated for 30 mins followed by substrate addition measured every 30 mins for 2 hrs by fluorescence assay
T1 sequence (O14672 whole entry): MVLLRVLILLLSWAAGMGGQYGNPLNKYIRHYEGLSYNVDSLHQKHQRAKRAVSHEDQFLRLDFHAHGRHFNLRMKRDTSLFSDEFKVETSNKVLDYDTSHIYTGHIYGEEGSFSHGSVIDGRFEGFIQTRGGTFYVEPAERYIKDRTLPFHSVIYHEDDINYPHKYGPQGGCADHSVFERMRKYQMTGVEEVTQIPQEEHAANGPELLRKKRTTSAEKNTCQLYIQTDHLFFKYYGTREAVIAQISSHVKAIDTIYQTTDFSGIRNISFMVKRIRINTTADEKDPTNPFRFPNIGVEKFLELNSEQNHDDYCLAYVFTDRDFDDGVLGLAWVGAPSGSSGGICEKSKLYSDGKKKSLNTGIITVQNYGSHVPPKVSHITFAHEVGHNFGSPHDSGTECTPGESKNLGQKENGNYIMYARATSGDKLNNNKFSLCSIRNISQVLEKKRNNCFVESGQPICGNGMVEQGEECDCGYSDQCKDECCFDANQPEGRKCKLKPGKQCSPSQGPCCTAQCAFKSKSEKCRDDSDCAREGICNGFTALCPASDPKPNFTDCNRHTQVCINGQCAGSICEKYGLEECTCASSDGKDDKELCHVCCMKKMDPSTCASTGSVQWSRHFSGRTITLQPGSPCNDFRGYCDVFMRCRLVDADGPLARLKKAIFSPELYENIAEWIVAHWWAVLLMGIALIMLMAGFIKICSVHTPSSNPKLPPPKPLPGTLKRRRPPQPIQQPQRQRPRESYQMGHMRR
Summary of the method: (§1)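 Enzyme at 30 nM (3× solution) in 10 mM Hepes, 0.001% Brij-35, pH 7.5. Inhibitor series of 10 points, 1:3, from 300 μM, preincubated 30 min at RT. Glycosylated substrate added from a 30 μM 3× solution. Fluorescence (ex 360/em 460 nm) read every 30 min for 2 h. Inhibition taken from hydrolysis rates against substrate-only and substrate-plus-enzyme wells.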

[2] = molecular target: Disintegrin and metalloproteinase domain-containing protein 17 (Homo sapiens, UniProt P78536); experiment: Inhibition of ADAM17 (unknown origin) preincubated for 30 mins followed by substrate addition measured every 30 mins for 2 hrs by fluorescence assay; summary of the method: as §1
Disintegrin and metalloproteinase domain-containing protein 17, sequence (P78536 whole entry, the tested form may be a part): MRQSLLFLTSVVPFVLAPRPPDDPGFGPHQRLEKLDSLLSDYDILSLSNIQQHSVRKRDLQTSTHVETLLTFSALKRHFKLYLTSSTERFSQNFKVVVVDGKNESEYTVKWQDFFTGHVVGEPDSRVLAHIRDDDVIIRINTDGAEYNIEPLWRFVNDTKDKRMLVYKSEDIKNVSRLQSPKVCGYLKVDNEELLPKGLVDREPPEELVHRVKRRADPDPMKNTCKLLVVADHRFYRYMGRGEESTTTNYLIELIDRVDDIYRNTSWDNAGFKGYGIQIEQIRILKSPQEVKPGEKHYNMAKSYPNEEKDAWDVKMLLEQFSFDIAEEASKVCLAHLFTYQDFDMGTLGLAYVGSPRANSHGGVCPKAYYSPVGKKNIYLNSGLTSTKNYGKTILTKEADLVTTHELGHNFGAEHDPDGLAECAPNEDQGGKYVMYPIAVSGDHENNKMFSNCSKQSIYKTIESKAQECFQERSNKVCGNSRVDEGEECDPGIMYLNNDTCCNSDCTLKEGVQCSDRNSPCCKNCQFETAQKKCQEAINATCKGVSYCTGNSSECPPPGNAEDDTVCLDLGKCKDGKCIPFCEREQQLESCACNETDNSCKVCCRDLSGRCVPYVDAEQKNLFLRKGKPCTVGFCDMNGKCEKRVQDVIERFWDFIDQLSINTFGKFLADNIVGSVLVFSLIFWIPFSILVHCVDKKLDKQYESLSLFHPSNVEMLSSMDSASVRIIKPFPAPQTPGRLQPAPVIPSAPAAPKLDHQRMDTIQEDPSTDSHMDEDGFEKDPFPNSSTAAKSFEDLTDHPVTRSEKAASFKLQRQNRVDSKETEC

Row | SMILES | pIC50 [1] | pIC50 [2]
1 | O=C1NC[C@@H](Cc2ccc3ccccc3c2)N(C[C@@H]2CCCN2C[C@H](Cc2ccc(O)cc2)N2C[C@H](Cc3ccc(O)cc3)N(CCC34CC5CC(CC(C5)C3)C4)C(=O)C2=O)C1=O | < 4.00 | 5.09
2 | O=C1NC[C@@H](Cc2ccc3ccccc3c2)N(C[C@@H]2CCCN2C[C@H](Cc2ccc(O)cc2)N2C[C@@H](Cc3ccc(O)cc3)N(CCC34CC5CC(CC(C5)C3)C4)C(=O)C2=O)C1=O | < 4.00 | 4.82
3 | CCC[C@H]1CNC(=O)C(=O)N1C[C@@H]1CCCN1C[C@H](Cc1ccc(O)cc1)N1C[C@H](Cc2ccc(O)cc2)N(CC(CC)c2ccccc2)C(=O)C1=O (stereo partly drawn) | < 4.00 | 4.82
4 | CCC[C@H]1CNC(=O)C(=O)N1C[C@@H]1CCCN1C[C@H](Cc1ccc(O)cc1)N1C[C@H](Cc2ccc(O)cc2)N(CC2CCCCC2)C(=O)C1=O | < 4.00 | 4.54
5 | CCC[C@H]1CNC(=O)C(=O)N1C[C@@H]1CCCN1C[C@H](Cc1ccc(O)cc1)N1C[C@H](Cc2ccc(O)cc2)N(CC2CCC2)C(=O)C1=O | < 4.00 | 4.03
6 | CCC[C@H]1CNC(=O)C(=O)N1C[C@@H]1CCCN1C[C@H](Cc1ccc(O)cc1)N1C[C@H](Cc2ccc(O)cc2)N(CC2CCC(C(C)(C)C)CC2)C(=O)C1=O (stereo partly drawn) | < 4.00 | 5.00

More lines, now with the values ahead:

Row | pIC50 [1] | pIC50 [2] | SMILES
7 | < 4.00 | 5.00 | CCC[C@H]1CNC(=O)C(=O)N1C[C@@H]1CCCN1C[C@H](Cc1ccc(O)cc1)N1C[C@H](Cc2ccc3ccccc3c2)N(CCC23CC4CC(CC(C4)C2)C3)C(=O)C1=O
8 | < 4.00 | 5.23 | CCC[C@H]1CNC(=O)C(=O)N1C[C@@H]1CCCN1C[C@H](Cc1ccc(O)cc1)N1C[C@H](Cc2ccc(O)cc2)N(CCC23CC4CC(CC(C4)C2)C3)C(=O)C1=O
9 | < 4.00 | 5.27 | CCC[C@H]1CNC(=O)C(=O)N1C[C@@H]1CCCN1C[C@H](Cc1ccc(O)cc1)N1C[C@@H](Cc2ccc(O)cc2)N(CCC23CC4CC(CC(C4)C2)C3)C(=O)C1=O
